ABHD4 inh – ABHD4 inhibitors, primary screen, biochemical, fluorescence polarization, mouse; (Lyso)-N-acylphosphatidylethanolamine lipase (Mus musculus), Q8VD66; purified mABHD4, FP-Rh probe fluorescence polarization; inhibition, % at 8.92 µM; 370,000 tested, 0.54% active; AID 720543, 2013;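 active means inhibition exceeding the mean over every tested compound plus 3 SD, cut at about 30% in these data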;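 further: 0% = plate median of compound wells and 100% = S159A mutant with DMSO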
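Assay system: Wild-type mouse ABHD4 protein | Medium: HEPES pH 7.0 buffer, 150 mM NaCl, 0.01% Pluronic F-127 | Incubation: Enzyme–compound pre-incubation 45 min, then probe 60 min, both 25 °C | Technique: Fluorescence polarization with parallel and perpendicular emission, 525/598 nm | Evaluation: % inhibition of FP-Rh probe binding versus controls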
rCAG RNA binder – binders of r(CAG) RNA repeats, primary screen, biochemical, fluorescence; r(CAG) RNA repeat, TO-PRO-1 dye displacement fluorescence; inhibition, % at 3 µM; 370,000 tested, 1.3% active; AID 651821, 2012;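 active means inhibition above the plate cutoff, the mean of all test compounds on that plate plus 3 SD, cut at about 35% in these data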;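 further: 0% = DMSO alone and 100% = 100 µM mitoxantrone as full dye displacement; higher means more dye released from RNA so lower well fluorescence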
DAGLB inh – DAGLB lipase inhibitors, primary screen, biochemical, fluorescence, HTS; AID 504411, 2011; Diacylglycerol lipase-beta (Homo sapiens), Q8NCG7; 340,000 tested, 0.059% active; HEK293T DAGLB membrane lysate, EnzChek fluorogenic substrate; inhibition, % at 5.17 µM; in the data active means inhibition above about 34%;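 further: 0% = enzyme with vehicle and 100% = wells lacking enzyme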
Target sequence (Q8NCG7 whole entry, looked up): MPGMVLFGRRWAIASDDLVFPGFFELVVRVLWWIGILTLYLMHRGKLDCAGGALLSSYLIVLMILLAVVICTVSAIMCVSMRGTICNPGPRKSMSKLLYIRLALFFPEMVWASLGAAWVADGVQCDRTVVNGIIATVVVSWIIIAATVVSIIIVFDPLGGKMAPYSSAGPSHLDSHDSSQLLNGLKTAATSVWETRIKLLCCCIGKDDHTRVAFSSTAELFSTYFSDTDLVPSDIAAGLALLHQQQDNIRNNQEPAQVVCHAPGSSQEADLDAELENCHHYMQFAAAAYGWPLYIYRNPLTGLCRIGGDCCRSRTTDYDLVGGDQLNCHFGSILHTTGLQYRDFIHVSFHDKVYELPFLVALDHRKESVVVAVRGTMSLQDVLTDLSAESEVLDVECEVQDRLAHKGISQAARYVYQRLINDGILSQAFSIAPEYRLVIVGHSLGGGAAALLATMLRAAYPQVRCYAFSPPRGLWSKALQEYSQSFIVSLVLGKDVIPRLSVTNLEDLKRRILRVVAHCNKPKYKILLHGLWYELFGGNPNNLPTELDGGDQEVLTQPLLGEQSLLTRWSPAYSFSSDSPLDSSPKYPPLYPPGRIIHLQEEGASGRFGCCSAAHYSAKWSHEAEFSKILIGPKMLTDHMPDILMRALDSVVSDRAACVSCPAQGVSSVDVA
HTRA1 inhibitor – HTRA1 serine protease inhibitors, primary screen, biochemical, fluorescence polarization, HTS; Q92743; inhibition, % at 5.96 µM; recombinant HTRA1, FP-rhodamine activity-based probe; 340,000 tested, 0.5% active; AID 504803, 2011; in the data active means inhibition above about 36%;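 further: 0% = enzyme with DMSO and 100% = wells lacking enzyme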
LEDGF integ inh – blockers of LEDGF/p75-dependent integrase strand transfer – biochemical, TR-FRET, high throughput, primary screen. inhibition, % at 3.7 µM. TR-FRET IN-LEDGF/p75 DNA integration, Eu/Cy5. HIV-1 integrase (with human LEDGF/p75). 370,000 tested, 0.64% active;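 active means inhibition above the screen-wide mean plus 3 SD, cut at about 13% in these data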;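 further: signal is the Cy5 over europium emission ratio at 671 and 618 nm; 0% = plate median of compound wells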
PRMT1 FP inh – PRMT1 methyltransferase inhibitors, primary screen, biochemical, fluorescence polarization | Protein arginine N-methyltransferase 1 (Homo sapiens), Q99873 | recombinant PRMT1, activity-based probe fluorescence polarization | inhibition, % at 2.79 µM | 370,000 tested, 1.3% active | AID 652257, 2013;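 active means inhibition above about 21% made by adding two undisclosed values, limit read from the data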
rCAG binder conf – small molecules binding CAG repeat RNA – biochemical, fluorescence, confirmation; inhibition, % at 3 µM; shares compounds with rCAG RNA binder; r(CAG) RNA repeat, TO-PRO-1 dye displacement fluorescence; 4,300 tested, 70% active;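 active means inhibition above a per-plate cutoff, the mean inhibition of sample wells plus 3 SD, cut at about 35% in these data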;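 further: loss of TO-PRO-1 fluorescence as compound displaces dye from 1x1 AA loop RNA; 0% = DMSO only wells and 100% = 100 µM mitoxantrone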
DNA CAG counter – displacement of TO-PRO-1 from CAG DNA duplex, counter-screen for rCAG RNA repeat binder project, biochemical, fluorescence, TO-PRO-1 dye, d(CAG) DNA oligo; 4,300 tested, 94% active; shares compounds with rCAG RNA binder; inhibition, % at 3 µM; d(CAG) DNA oligo TO-PRO-1 dye displacement;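 active means inhibition above its plate's cutoff, the mean test-well inhibition plus 3 SD, cut at about 4.8% in these data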;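 further: 0% = DNA dye mix with DMSO and 100% = 100 µM mitoxantrone; hits displace the dye from DNA and so lower well fluorescence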
* marks the source's active call; other numbers are inactive results; . = no result given. Shown are actives, neighbours in structure and some others; about 3.2% of the full set was active somewhere.

SMILES	ABHD4 inh	rCAG RNA binder	DAGLB inh	HTRA1 inhibitor	LEDGF integ inh	PRMT1 FP inh	rCAG binder conf	DNA CAG counter
CC(C)(C)c1cc(CCC(=O)NCCc2ccccn2)cc(C(C)(C)C)c1O	-1.7	-6.5	1.0	-15.2	-3.8	-1.5	.	.
COc1cc(/C=C2\C(=N)N3N=C(S(C)(=O)=O)SC3=NC2=O)cc(OC)c1OCCOc1ccccc1C	1.5	55.5*	-1.1	-21.4	0.2	0.5	92.5*	81.3*
O=C(N[C@@H](Cc1c[nH]c2ccccc12)C(=O)O)C1CCN(S(=O)(=O)c2ccc(Cl)cc2)CC1	7.9	34.6*	0.0	4.0	1.5	-0.7	29.3	8.2*
COc1ccc(-c2cc3ccc(OCc4nn[nH]n4)cc3oc2=O)cc1OC	-16.2	35.4*	-0.1	-3.0	-1.1	0.2	19.0	4.7*
COc1cc(CNc2ccc(N3CCOCC3)cc2)cc(Br)c1OC	12.7	3.6	3.0	28.3	13.2	6.0	.	.
Cn1cnnc1SCC(=O)Nc1ccc(Cl)cn1	2.1	0.6	-1.9	2.0	-5.0	2.2	.	.
Cc1cc(NS(=O)(=O)c2ccc(NC(=O)CSc3nnc(SCc4ccc(Cl)cc4)s3)cc2)nc(C)n1	-30.8	59.2*	.	.	4.8	3.1	58.2*	19.8*
COc1cccc(OCC(=O)Nc2cc(NC(=O)COc3cccc(OC)c3)cc(C(=O)O)c2)c1	-30.7	54.8*	0.6	-20.0	2.5	-1.2	53.1*	18.4*
CC1CCN(C(=O)COC(=O)c2cccc(NS(=O)(=O)c3ccccc3)c2)CC1	-3.9	-2.3	-1.1	-4.5	-4.2	2.0	.	.
COc1ccc(-n2c(SCC(=O)Nc3ccc(S(=O)(=O)Nc4nccs4)cc3)nnc2-c2ccco2)cc1	-10.6	74.2*	.	.	1.0	-0.6	69.0*	30.4*
Cc1noc(NS(=O)(=O)c2ccc(NC(=O)c3oc4ccc(Cl)cc4c3C)cc2)c1C	-13.0	87.9*	10.7	-26.8	3.2	2.2	84.8*	47.6*
Cc1cccc(OCC(=O)Nc2cc(NC(=O)COc3cccc(C)c3)cc(C(=O)O)c2)c1	-24.9	62.6*	2.5	-23.6	6.9	-2.2	61.4*	22.3*
Cn1c2ccccc2c2cc(C(=O)NNC(=O)CCl)sc21	5.0	7.2	-10.7	2.1	-5.9	8.2	.	.
CN(C(=O)COC(=O)Cc1ccc(Cl)cc1)C1CCCCC1	-6.1	0.6	-3.3	2.3	2.5	5.8	.	.
Cc1nn2c(-c3ccncc3)ccnc2c1Cl	0.3	-1.1	1.8	2.9	-1.5	1.8	.	.
Cc1ccc(C(=O)N/N=C/c2ccc([N+](=O)[O-])s2)cc1	7.4	3.8	-0.5	17.7	1.1	0.9	.	.
COc1cc(/C=C2\C(=N)N3N=C(S(C)(=O)=O)SC3=NC2=O)ccc1OS(=O)(=O)c1ccc(C)cc1	13.6	50.8*	5.9	-15.7	0.0	0.5	86.8*	58.7*
CCc1sc(N2C(=O)C3C4CCC(C4=C(C)C)C3C2=O)nc1-c1ccccc1 (stereo unspecified)	20.2	-3.5	-9.8	-28.3	2.9	-2.2	.	.
COc1cccc(N=C2SC(C(=O)Nc3ccc(F)cc3)CC(=O)N2C)c1 (stereo unspecified)	-9.9	2.6	-11.3	-15.7	-2.9	2.2	.	.
O=C(O)CC1SC(=Nc2cccc(C(F)(F)F)c2)NC1=O (stereo unspecified)	0.0	3.6	-2.5	6.5	0.3	1.5	.	.
Cc1ccc(S(=O)(=O)NN2C(=O)/C(=C/c3cccs3)SC2=S)cc1	3.3	62.5*	13.3	-5.4	7.1	-1.2	55.0*	21.6*
Nc1ccc(N2CCN(c3ccc(Cl)c(Cl)c3)CC2)cc1	14.5	2.4	13.0	27.9	2.6	-0.2	.	.
Cc1ccc(-n2c(SCC(=O)Nc3ccc(S(=O)(=O)Nc4cc(C)nc(C)n4)cc3)nnc2-c2ccncc2)cc1	-5.2	29.6	.	.	0.4	2.9	.	.
COc1ccccc1NC(=O)c1ccc(NS(=O)(=O)c2ccc(F)c(F)c2F)cc1	-7.8	44.2*	3.1	-11.1	0.3	1.2	27.9	6.1*
COc1ccc(C(=O)Nc2ccccc2C(=O)Nc2ccccc2C(=O)O)cc1	-26.8	78.1*	11.4	-95.6	8.4	0.8	77.1*	39.5*
SMILES	ABHD4 inh	rCAG RNA binder	DAGLB inh	HTRA1 inhibitor	LEDGF integ inh	PRMT1 FP inh	rCAG binder conf	DNA CAG counter
COc1ccc(NC(=O)Nc2nc(C(N)CC(C)C)cs2)cc1 (stereo unspecified)	-1.3	27.6	.	.	0.3	3.2	.	.
O=C1c2cccc3cccc(c23)C(=O)N1c1ccc(O)cc1	-8.3	3.4	-0.9	-0.8	1.5	-4.3	.	.
COc1cccc(NC(=O)COC(=O)C2C3CC4OC(=O)C2C4C3)c1 (stereo unspecified)	1.1	1.0	-1.1	-5.4	4.9	-0.7	.	.
Cc1ccc(S(=O)(=O)Nc2ccccc2NS(=O)(=O)c2ccc(C)cc2)cc1	1.2	70.7*	.	.	2.5	1.0	55.9*	19.8*
Cc1ccc(CNC(=O)C2CC(c3ccc([N+](=O)[O-])cc3)=NO2)cc1 (stereo unspecified)	7.2	44.4*	-0.8	-2.2	-1.3	-1.9	3.0	-0.4
CCOC(=O)C1C(=O)NC(SC)=C(C#N)C1c1ccccc1F (stereo unspecified)	-1.8	-1.4	1.8	2.1	-4.5	0.2	.	.
CC(C)c1ccc(O)c(NC(=O)c2ncn[nH]2)c1	13.8	0.1	-0.3	4.3	-2.1	1.2	.	.
N#Cc1c(SCC(=O)Nc2nc3ccc(Br)cc3s2)sc2c(O)cc(=O)[nH]c12	-4.4	67.1*	22.3	-16.6	8.8	18.8	82.0*	50.9*
O=C(Nc1ccccc1)Nc1nc(-c2ccccc2)cs1	2.7	43.2*	-2.6	-2.0	-4.0	2.0	12.3	15.1*

Assay outcomes from PubChem.
